What all share (format): functional, cell-based
In test [1] the test system is HeLa. In words: Cytotoxicity agaisnt human HeLa cells by SRB assay. The method, boiled down: (§1)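 IC50 from three independent experiments; growth inhibition read by SRB (adherent lines) or MTT (HL60, K562).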
The subject of test [2] is HL-60. In words: Cytotoxicity against human HL60 cells by MTT assay. The procedure, abridged: as §1
A general note: Tetrazolium dyes change colour on reduction, which living cells bring about.

The test system of test [3] is MDA-MB-231. Description: Reduction of hypoxia-induced HIF1alpha accumulation in human MDA-MB-231 cells at 10 uM by Western blotting analysis. The method, boiled down:
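MDA-MB-231 cells (5 × 10⁵) treated at 10 µM, held in hypoxia (1% O₂) for 10 h, then lysed in 1× SDS loading buffer (pH 6.8 Tris–HCl, DTT, SDS) and boiled. Equal lysate amounts run on 10% SDS–PAGE, transferred to nitrocellulose, probed for HIF-1α and β-actin with HRP secondary antibodies, detected by ECL. Representative of three independent experiments.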
For orientation: A western blot detects proteins with antibodies after separation by electrophoresis.

Test [4] in a line: Cytotoxicity agaisnt human Rh30 cells by SRB assay. Particulars: SJRH30. The method, boiled down:
as §1
Background: The SRB assay estimates cell density from bound dye.

For test [5], the system named is MDA-MB-231. In words: Cytotoxicity agaisnt human MDA-MB-231 cells by SRB assay. The procedure, abridged:
as §1

The subject of test [6] is HCT-116. Description: Cytotoxicity agaisnt human HCT116 cells by SRB assay. The procedure, abridged: as §1
Test [7] deals with K562. In words: Cytotoxicity agaisnt human K562 cells by MTT assay. The procedure, abridged:
as §1

In test [8] the test system is A549. In words: Cytotoxicity agaisnt human A549 cells by SRB assay. The method, boiled down:
as §1

Test [9] concerns KB. In words: Cytotoxicity agaisnt vincristine-resistant human KB cells by SRB assay. The method, boiled down: as §1
Test [10] deals with HT-29. In words: Cytotoxicity agaisnt human HT29 cells by SRB assay. The method, boiled down:
as §1

Test [11] can be described thus: Cytotoxicity agaisnt human KB-3-1 cells by SRB assay. The method, boiled down:
as §1

SMILES strings stand for the structures. Calls of active or inactive are those of the source. The calls are words filed in the database; no cut-off is given here.

Regarding `CC(=O)c1ccc(S(=O)(=O)NC(C)C2=CC(=O)c3c(O)ccc(O)c3C2=O)cc1` (centres undefined), the IC50 was determined as 5760 nM in test [1] and 260 nM in test [2].
`COc1ccc(S(=O)(=O)NC(C)C2=CC(=O)c3c(O)ccc(O)c3C2=O)c(OC)c1` (centres undefined): the IC50 in [1] turned out to be 19500 nM; in test [2], 500 nM.
On to `COc1cc([C@@H]2c3cc4c(cc3[C@@H](O)[C@H]3COC(=O)[C@H]23)OCO4)cc(OC)c1O` [4'-DEMETHYLEPIPODOPHYLLOTOXIN], for which the IC50 in test [1] was found to be 980 nM; in test [2] it was 820 nM.
On to `Cc1ccccc1S(=O)(=O)NC(C)C1=CC(=O)c2c(O)ccc(O)c2C1=O` (centres undefined), for which the values for the concentration for half-maximal inhibition (IC50) in test [1] and in test [2] were 4490 nM and 70 nM, respectively. In addition, in test [3], the result was Active.
For the compound `CCOC(=O)c1ccc(S(=O)(=O)NC(C2=CC(=O)c3c(O)ccc(O)c3C2=O)C(C)C)cc1` (centres undefined), the IC50 in test [4] came to 2600 nM; in test [5], 4700 nM; in test [6], 3800 nM; in test [7], 18200 nM; in test [1], 850 nM; in test [2], 150 nM. Further, the IC50 in test [8] came out at 11400 nM; in test [9], 13200 nM; in [10], 2800 nM; in test [11], 11800 nM.
Consider `CC(NS(=O)(=O)c1ccc(Cl)cc1)C1=CC(=O)c2c(O)ccc(O)c2C1=O` (centres undefined), for which the IC50 worked out at 1900 nM in test [4]; 4500 nM in test [5]; 3200 nM in [6]; 19900 nM in [7]; 810 nM in test [1]; 250 nM in test [2]. Further, the IC50 stood at 8300 nM in [8], 12400 nM in test [9], 1300 nM in test [10] and 6900 nM in test [11]. The outcome in test [3] was Active.
Turning to `CC(C)=CC[C@@H](O)C1=CC(=O)c2c(O)ccc(O)c2C1=O` [SHIKONIN], the IC50 in test [1] was 13400 nM; in [2], 440 nM. For the same compound, the outcome in test [3] was Active.
With `Cc1ccc(S(=O)(=O)NC(C)C2=CC(=O)c3c(O)ccc(O)c3C2=O)cc1` (centres undefined), the IC50 stood at 5340 nM in test [1] and 30 nM in test [2].
As for `CCOC(=O)c1ccc(S(=O)(=O)NC(C)C2=CC(=O)c3c(O)ccc(O)c3C2=O)cc1` (centres undefined), the concentration for half-maximal inhibition (IC50) in test [1] was 2260 nM; in [2] it was 120 nM.
As to `CC(=O)c1ccc(S(=O)(=O)NC(C2=CC(=O)c3c(O)ccc(O)c3C2=O)C(C)C)cc1` (centres undefined), the concentration for half-maximal inhibition (IC50) in test [1] amounted to 3820 nM; in [2] it was 110 nM.
Turning to `Cc1ccccc1S(=O)(=O)NC(C1=CC(=O)c2c(O)ccc(O)c2C1=O)C(C)C` (centres undefined), the IC50 came to 790 nM in test [1] and 190 nM in test [2].
For the compound `CC(C)C(NS(=O)(=O)c1ccccc1Br)C1=CC(=O)c2c(O)ccc(O)c2C1=O` (centres undefined), the IC50 in test [1] worked out at 8310 nM; in [2], 340 nM.
The corresponding values for `CC(NS(=O)(=O)c1ccc(Br)cc1)C1=CC(=O)c2c(O)ccc(O)c2C1=O` (centres undefined) are 5210 nM and 100 nM.
With `CC(NS(=O)(=O)c1ccccc1Br)C1=CC(=O)c2c(O)ccc(O)c2C1=O` (centres undefined), the concentration for half-maximal inhibition (IC50) in test [1] was found to be 6200 nM; in test [2], 120 nM. Moreover, the result in [3] was Active.
The compound `CC(C)C(NS(=O)(=O)c1ccc(F)cc1)C1=CC(=O)c2c(O)ccc(O)c2C1=O` (centres undefined) showed a half-maximal inhibitory concentration (IC50) in [1] of 6650 nM. This counts as single-digit micromolar.
With `Cc1ccc(S(=O)(=O)NC(C2=CC(=O)c3c(O)ccc(O)c3C2=O)C(C)C)cc1` (centres undefined), in test [1], the IC50 came to 4850 nM.
As to `CC(C)C(NS(=O)(=O)c1cccc(Br)c1)C1=CC(=O)c2c(O)ccc(O)c2C1=O` (centres undefined), the values for the IC50 in test [1] and in test [2] were 860 nM and 790 nM, respectively.
The compound `CC(C)C(NS(=O)(=O)c1ccc(Cl)cc1)C1=CC(=O)c2c(O)ccc(O)c2C1=O` (centres undefined) gave an IC50 in test [1] of 8650 nM.
With `CC(NS(=O)(=O)c1ccc(F)cc1)C1=CC(=O)c2c(O)ccc(O)c2C1=O` (centres undefined), the concentration for half-maximal inhibition (IC50) in [1] was 6410 nM; in test [2], 90 nM.
Consider `COc1ccc(S(=O)(=O)NC(C2=CC(=O)c3c(O)ccc(O)c3C2=O)C(C)C)c(OC)c1` (centres undefined), for which the half-inhibitory concentration (IC50) was 2750 nM in test [1] and 400 nM in test [2].
In the case of `COc1ccc(S(=O)(=O)NC(C2=CC(=O)c3c(O)ccc(O)c3C2=O)C(C)C)cc1` (centres undefined), the concentration for half-maximal inhibition (IC50) in [1] amounted to 8950 nM.
In turn, `CC(C)C(NS(=O)(=O)c1ccc(Br)cc1)C1=CC(=O)c2c(O)ccc(O)c2C1=O` (centres undefined) had an IC50 in test [1] of 7650 nM.
As to `COc1ccc(S(=O)(=O)NC(C)C2=CC(=O)c3c(O)ccc(O)c3C2=O)cc1` (centres undefined), the 50% inhibitory concentration (IC50) came out at 3760 nM in [1] and 20 nM in test [2].
`CC(NS(=O)(=O)c1cccc(Br)c1)C1=CC(=O)c2c(O)ccc(O)c2C1=O` (centres undefined): the IC50 in test [1] came to 6350 nM; in test [2] it was 160 nM. The result in test [3] was Active.

By IC50 is commonly meant the concentration that gives 50% inhibition. Higher therefore signals weaker potency.

Source of the values: ChEMBL document CHEMBL1143299, “Synthesis and biological activity of novel shikonin analogues” (Bioorg Med Chem Lett, 2009).
